Published values gathered from unrelated publications.
Lines come from different studies, so protocols differ.
Organism: Klebsiella pneumoniae
Effect on: microbial growth

SMILES	assay	system	conditions	MIC
CCCCCCC#Cc1cncc(-c2nnc(SCc3ccc([N+](=O)[O-])o3)n2CCCN)c1	broth dilution	DSM30104	–	> 64 µg/mL
C[C@@H](O)[C@H]1C(=O)N2C(C(=O)O)=C(S[C@@H]3CN[C@H](C(=O)N(C)C)C3)[C@H](C)[C@H]12	broth dilution	ATCC13883	–	0.125 µg/mL
O=C(N[C@H](CO)[C@H](O)c1ccc([N+](=O)[O-])cc1)C(Cl)Cl	broth dilution	ATCC43816	–	4 µg/mL
CC1(C)S[C@@H]2[C@H](NC(=O)[C@H](N)c3ccccc3)C(=O)N2[C@H]1C(=O)O	broth dilution	ATCC13883	–	> 64 µg/mL
CCCCCCC#Cc1cncc(-c2nnc(SCc3cc(C(F)(F)F)cc(C(F)(F)F)c3)n2CCCN)c1	broth dilution	DSM30104	–	32 to 64 µg/mL
Cc1cc(NS(=O)(=O)c2ccc(N)cc2)no1	broth dilution	ATCC43816	–	64 µg/mL
CO/N=C(\C(=O)N[C@@H]1C(=O)N2C(C(=O)O)=CCS[C@H]12)c1csc(N)n1	broth dilution	ATCC13883	–	0.125 µg/mL
CO[C@@]1(NC(=O)Cc2cccs2)C(=O)N2C(C(=O)O)=C(COC(N)=O)CS[C@@H]21	broth dilution	ATCC43816	–	1 µg/mL
[H]/N=C(\N/C(=N/[H])NCCCCCCNC(=N)NC(=N)Nc1ccc(Cl)cc1)Nc1ccc(Cl)cc1	–	ATCC4352	–	1 µM
CN(C)[C@@H]1C(O)=C(C(N)=O)C(=O)[C@@]2(O)C(O)=C3C(=O)c4c(O)cccc4[C@@](C)(O)[C@H]3C[C@@H]12	broth dilution	ATCC10031	12 h	0.13 µg/mL
O=C(O)c1cn(C2CC2)c2cc(N3CCNCC3)c(F)cc2c1=O	broth dilution	ATCC700603	–	> 512 µg/mL
CCCCCCC#Cc1cncc(-c2nnc(SCc3cc([N+](=O)[O-])cc([N+](=O)[O-])c3)n2CCOC2OC(CN)C(O)C2O)c1 (centres unmarked)	broth dilution	DSM30104	–	> 64 µg/mL
Cc1nnc(SCC2=C(C(=O)O)N3C(=O)[C@@H](NC(=O)Cn4cnnn4)[C@H]3SC2)s1	broth dilution	ATCC43816	–	1 µg/mL
CC1(C)S[C@@H]2[C@H](NC(=O)[C@H](N)c3ccccc3)C(=O)N2[C@H]1C(=O)O	broth dilution	ATCC700603	–	8 µg/mL
